Data set [1] concerns Primary neuron. Kind of data set: Positive allosteric modulation of AMPA receptor in rat embryonic cortex primary neuronal culture assessed as maximal increase in AMPA-induced membrane depolarization normalized to AMPA-evoked response by microplate reader. Type of data set: cell membranes. A digest of the protocol: (§1)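 Primary cultures of rat embryonic cortical neurons; depolarization evoked by 300 μM AMPA read with fluorescent membrane potential dyes on an imaging plate reader. EC2× is the modulator level doubling the AMPA response (geometric mean, 95% CI).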

Data set [2] has as its system Primary neuron. Nature of the data set: Potentiation of AMPA receptor in rat embryonic cortex primary neuronal culture assessed as concentration required to 2-fold increase in AMPA-induced membrane depolarization by microplate reader. Type of data set: cell membranes. A digest of the protocol: as §1
For data set [3], the species on record is Rattus norvegicus. Kind of data set: Positive allosteric modulation of AMPA receptor in rat hippocampal slice assessed as increase in AMPA-mediated presynaptic noradrenaline release. The data set is classed as tissue-based. On the set-up: concentration or dose not given beside the values. The following applies: Hippocampus. Summed up: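 Rat hippocampal slices, [3H]noradrenaline release evoked by (S)-AMPA 10 μM, modulator at 300 μM; release given as percent of (S)-AMPA alone taken as 100%.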

The nature of data set [4]: Positive allosteric modulation of AMPA receptor in rat embryonic cortex primary neuronal culture assessed as increase in AMPA-induced membrane depolarization by microplate reader. Type of data set: cell membranes. The note with it: primary neuron. A digest of the protocol:
as §1

The species entered for data set [5] is Rattus norvegicus. Kind of data set: Positive allosteric modulation of AMPA receptor in rat hippocampal slice assessed as area of AMPA-mediated […] postsynaptic field potential in CA1 area at 3 uM. The data set is classed as tissue-based. The following applies: Hippocampus. A digest of the protocol: (§2)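 Rat hippocampal slices perfused with medium containing 1.2 mM Mg2+; field EPSPs recorded in CA1 after electrical stimulation of Schaffer collaterals. Area, amplitude and half-width normalized to the 10 min baseline as 100%, reported as percent increase, mean ± SEM (n = 3–4).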

Data set [6] has as its system Hippocampus. Kind of data set: Potentiation of tetanus-induced synaptic response in Wistar rat hippocampal dentate gyrus at 3 mg/kg, ip measured first 18 mins. Type of data set: functional, organism-based. On the set-up: dose 3 mg/kg. Summed up: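 Anesthetized Wistar rats, dosed ip at 3 or 10 mg/kg, n = 8 per group. Dentate gyrus responses evoked by perforant-path stimulation every 2 min, averaged over eight stimulations and normalized to the 60 min baseline. High-frequency tetanus given 1 h after dosing, with recording for 3 h. Potentiation duration judged per group against the 6 min pre-tetanus period.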

Data set [7] concerns Hippocampus. Kind of data set: Potentiation of tetanus-induced synaptic response in Wistar rat hippocampal dentate gyrus at 3 mg/kg, ip measured during 42 mins. Type of data set: functional, organism-based. On the set-up: dose 3 mg/kg.
Data set [8] can be described thus: Drug uptake in mouse brain at 3 mg/kg, po qd after 20 mins by LC-MS/MS analysis. The note with it: read-out: Drug uptake. Details: dose 3 mg/kg, route oral. Type of data set: ADME, organism-based. Summed up:
(§3)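 NMRI mice dosed orally, killed by decapitation 20 min later; brain and blood rapidly removed and frozen, compound quantified by LC−MS/MS. Brain in ng/g, plasma in ng/mL; n = 3.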

Data set [9] is filed under the species Rattus norvegicus. Kind of data set: Positive allosteric modulation of AMPA receptor in rat hippocampal slice assessed as half-width of AMPA-mediated […] postsynaptic field potential in CA1 area at 3 uM. Type of data set: tissue-based. The following applies: Hippocampus. A digest of the protocol:
as §2

For data set [10], the system named is Hippocampus. Kind of data set: Potentiation of high-frequency stimulation-induced synaptic response in Wistar rat hippocampal dentate gyrus assessed as excitatory postsynaptic field potential at 3 mg/kg, ip after 3 hrs. On the set-up: dose 3 mg/kg. Type of data set: functional, organism-based. A digest of the protocol: (§4)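 Anesthetized Wistar rats dosed ip; perforant-path stimulation with dentate gyrus responses. 1 h after dosing, LTP induced by tetanic high-frequency stimulation and responses followed 3 h; eight responses averaged (every 2 min), normalized to 60 min baseline. n = 8 per group; Dunnett test after two-way ANOVA versus vehicle.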

The subject of data set [11] is Hippocampus. Kind of data set: Potentiation of high-frequency stimulation-induced synaptic response in Wistar rat hippocampal dentate gyrus assessed as increase in long-term potentiation at 10 mg/kg, ip after 1 hr. The data set is classed as functional, organism-based. Details: dose 10 mg/kg. Summed up:
as §4

The species named for data set [12] is Rattus norvegicus. Kind of data set: Positive allosteric modulation of AMPA receptor in rat hippocampal slice assessed as amplitude of AMPA-mediated […] postsynaptic field potential in CA1 area at 3 uM. The data set is classed as tissue-based. The following applies: Hippocampus. A digest of the protocol:
as §2

For data set [13], the species on record is Rattus norvegicus. Kind of data set: Positive allosteric modulation of AMPA receptor in rat hippocampal slice assessed as amplitude of AMPA-mediated […] postsynaptic field potential in CA1 area at 10 uM. The data set is classed as tissue-based. The note with it: Hippocampus. A digest of the protocol:
as §2

The test system of data set [14] is Hippocampus. Kind of data set: Potentiation of high-frequency stimulation-induced synaptic response in Wistar rat hippocampal dentate gyrus assessed as excitatory postsynaptic field potential at 10 mg/kg, ip after 3 hrs. The data set is classed as functional, organism-based. On the set-up: dose 10 mg/kg. Summed up:
as §4

The species entered for data set [15] is Rattus norvegicus. Kind of data set: Positive allosteric modulation of AMPA receptor in rat hippocampal slice assessed as area of AMPA-mediated […] postsynaptic field potential in CA1 area at 10 uM. The data set is classed as tissue-based. The following applies: Hippocampus. Summed up: as §2
A short description of data set [16]: Drug uptake in mouse plasma at 3 mg/kg, po qd after 20 mins by LC-MS/MS analysis. The data set is classed as ADME, organism-based. On the set-up: dose 3 mg/kg, route oral. Summed up: as §3
A short description of data set [17]: Ratio of drug level in mouse brain to plasma at 3 mg/kg, po qd after 20 mins by LC-MS/MS analysis. Type of data set: ADME, organism-based. Details: dose 3 mg/kg, route oral. A digest of the protocol: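 Oral dosing in NMRI mice, 20 min before decapitation; brain and plasma levels measured by LC−MS/MS (n = 3), ratio taken as [brain]/[plasma] in mL/g.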
For data set [18], the species on record is Rattus norvegicus. Nature of the data set: Positive allosteric modulation of AMPA receptor in rat hippocampal slice assessed as half-width of AMPA-mediated […] postsynaptic field potential in CA1 area at 10 uM. Type of data set: tissue-based. The note with it: Hippocampus. Summed up:
as §2

The subject of data set [19] is Mus musculus. Kind of data set: Increase in object recognition task in CD1 mouse at 1 mg/kg, po after 24 hrs. Type of data set: functional, organism-based. Details: dose 1 mg/kg. Summed up:
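Three-session test (habituation, familiarization, recognition) given at 24 h intervals in CD1 mice, compound given orally 1 h before each session. Durations of exploring new versus familiar objects recorded; mean + SEM, paired Student's t test versus familiar object.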

For data set [20], the target named is Glutamate receptor 2 (Homo sapiens, UniProt P42262). Nature of the data set: Binding affinity to GluA2-LBD-L483Y-N754S complex (unknown origin) by isothermal titration calorimetry. A digest of the protocol: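 Direct ITC titration at 25 °C. 20 × 2 μL injections at 3 min, the first 0.4 μL. First point discarded and dilution heat subtracted before a single-site fit. Mean of three titrations.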
(In general: ITC needs no label: the signal is the heat of the interaction.)

SMILES strings stand for the structures. Calls of active or inactive are those of the source. The rule behind the calls is not given here.

The EC50 is the concentration that produces a half-maximal response. Broadly, the Kp is the ratio of the level in a tissue or fluid to that in plasma or blood. In general, Kd refers to the equilibrium constant for the complex coming apart.

Glutamate receptor 2, sequence (P42262 whole entry, the tested form may be a part): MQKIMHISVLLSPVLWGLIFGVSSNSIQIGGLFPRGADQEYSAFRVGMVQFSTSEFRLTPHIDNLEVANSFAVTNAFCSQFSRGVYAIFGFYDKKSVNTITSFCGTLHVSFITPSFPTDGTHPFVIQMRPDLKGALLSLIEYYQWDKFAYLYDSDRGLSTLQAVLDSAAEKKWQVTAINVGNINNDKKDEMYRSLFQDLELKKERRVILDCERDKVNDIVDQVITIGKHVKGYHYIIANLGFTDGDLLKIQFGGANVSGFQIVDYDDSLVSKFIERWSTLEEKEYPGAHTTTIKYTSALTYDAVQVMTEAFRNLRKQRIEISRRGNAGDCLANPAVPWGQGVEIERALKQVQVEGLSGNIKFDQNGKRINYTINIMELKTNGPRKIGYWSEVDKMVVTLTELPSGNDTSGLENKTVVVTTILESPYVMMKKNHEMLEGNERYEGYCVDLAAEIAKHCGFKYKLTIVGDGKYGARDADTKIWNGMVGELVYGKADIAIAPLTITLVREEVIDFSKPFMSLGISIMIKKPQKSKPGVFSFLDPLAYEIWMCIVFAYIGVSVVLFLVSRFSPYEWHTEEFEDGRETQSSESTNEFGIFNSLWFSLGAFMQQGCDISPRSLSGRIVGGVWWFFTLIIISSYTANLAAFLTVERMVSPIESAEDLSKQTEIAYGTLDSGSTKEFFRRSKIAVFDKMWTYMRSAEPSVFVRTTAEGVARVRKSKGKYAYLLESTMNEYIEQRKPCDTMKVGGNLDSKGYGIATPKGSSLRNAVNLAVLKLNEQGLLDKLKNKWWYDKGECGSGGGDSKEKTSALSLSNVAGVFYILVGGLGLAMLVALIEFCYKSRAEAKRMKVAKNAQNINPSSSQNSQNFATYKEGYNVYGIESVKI

As for `O=S1(=O)NCN(C2CC2)c2ncccc21`, the Emax in data set [1] is more than 4. Besides, the figures for the Activity in data set [2] and in [3] were 13.9 µM and 221%, respectively.

For the molecule `O=S1(=O)NCN(C2CC2)c2cccc(Cl)c21`, the Emax in data set [1] is more than 9. Moreover, the results for the Activity in data set [2] and in data set [3] were 2 µM and 352%, respectively.

With `O=S1(=O)NCN(C2CC2)c2cc(Cl)ccc21`, the Emax in [1] was more than 5. The Activity is 5.2 µM in data set [2] and 327% in data set [3].

For `O=S1(=O)NCN(C2CC2)c2cccnc21`, in [4], the 50% effective concentration (EC50) came to 1.5 µM. Also, the Emax in [1] was determined as 10. Moreover, the Activity in data set [2] was 0.35 µM; in data set [3] it was 323%.

Take `O=S1(=O)NCN(C2CC2)c2ccc(Cl)cc21`: the EC50 in data set [4] was found to be 2.9 µM. Moreover, in data set [1], the Emax came out at 11. For the same molecule, the Activity in [5] turned out to be 10%; in data set [9], 9%; in [12] it was 5.3%; in data set [2], 0.68 µM; in data set [13] it was 58%; in data set [3] it was 411%. Besides, the Activity in data set [15] was 145%; in data set [18] it was 113%. For the same molecule, the outcome in data set [6], in [7], in data set [10], in data set [11], in data set [14] and in [19] was Active. The concentration at 20 min in data set [8] was 72.7 ng/g; in data set [16], 64.7 ng/mL. For the same molecule, in [17], the partition ratio (Kp) at 20 min is 1.12.

`CCN1CNS(=O)(=O)c2cnccc21` showed a Kd in [20] of 1200 µM.

Consider `O=S1(=O)NCN(C2CC2)c2c(Cl)cccc21`, for which the Emax in data set [1] was more than 3. Also, the Activity in data set [2] worked out at 27.1 µM; in data set [3] it was 196%.

As for `O=S1(=O)NCN(C2CC2)c2ccncc21`, in data set [1], the Emax is more than 11. Besides, the figures for the Activity in data set [2] and in data set [3] were 4.4 µM and 330%, respectively.

In the case of `O=S1(=O)NCN(C2CC2)c2ccc(F)cc21`, the EC50 in [4] turned out to be 0.9 µM. The Emax in data set [1] was determined as 15. In addition, in [2], the Activity is 0.27 µM. Moreover, the Kd in data set [20] is 0.35 µM.

As for `O=S1(=O)NCN(C2CC2)c2ncc(Cl)cc21`, the Emax in [1] was more than 7. Besides, the Activity in [2] came to 2.4 µM; in data set [3], 276%.

These data come from ChEMBL document CHEMBL3351484, “Positive allosteric modulators of 2-amino-3-(3-hydroxy-5-methylisoxazol-4-yl)propionic acid receptors belonging to 4-cyclopropyl-3,4-dihydro-2h-1,2,4-pyridothiadiazine dioxides and diversely chloro-substituted 4-cyclopropyl-3,4-dihydro-2H-1,2,4-benzothiadiazine 1,1-dioxides” (J Med Chem, 2014).
